The text below walks through data of ChEMBL document CHEMBL3400028, “Evaluation of Aconitum diterpenoid alkaloids as antiproliferative agents” (2015).

What all share (type): functional
The subject of one test is A549. Kind of test: Antiproliferative activity against human A549 cells by sulforhodamine B assay. An outline of the steps:
(§1)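 Cells in RPMI 1640 (25 mM HEPES, 2 mM L-glutamine, 10% heat-inactivated FBS, antibiotics) at 37 °C, 5% CO2. Seeded at 3–5 × 10³/well with graded concentrations, paclitaxel as assay control, for 72 h. TCA-fixed, stained with 0.04% SRB, dye dissolved in 10 mM Tris, A515 read. GI50 is the concentration halving absorbance versus untreated cells; three or more experiments.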
(Sulforhodamine B stains cellular protein and so reports cell mass.)

A short description of test [1]: Antiproliferative activity against multidrug-resistant P-gp expressing human KBVIN cells by sulforhodamine B assay. The gist of the method:
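Vincristine-resistant KB subline kept in 100 nM vincristine, then grown 7–10 days without it before testing. RPMI 1640 with 10% FBS, 37 °C, 5% CO2. 3–5 × 10³ cells/well exposed 72 h to a concentration series, paclitaxel as assay control. SRB staining after TCA fixation, A515 read. GI50 is the 50% absorbance reduction versus untreated cells; three or more experiments.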

In another test the test system is DU-145. Kind of test: Antiproliferative activity against human DU145 cells by sulforhodamine B assay. An outline of the steps: as §1
Test [2] is described as follows: Selectivity ratio of GI50 for human KB cells to GI50 for multidrug-resistant P-gp expressing human KBVIN cells. The gist of the method:
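Ratio of GI50 in parental KB to GI50 in P-gp-overexpressing KB-VIN. […] KB-VIN cells were grown 7–10 days without vincristine before the assay.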

For a further test, the system named is KB. Kind of test: Antiproliferative activity against human KB cells by sulforhodamine B assay. The gist of the method:
as §1

In general, GI50 refers to the concentration at which growth is held to half of that of the control. Higher therefore signals less potent growth inhibition. As for `COC[C@]12CN(C)C3[C@@H]4[C@H](OC)[C@H]1[C@@]3([C@@H](OC)C[C@H]2O)[C@@H]1C[C@@]2(O)[C@H](OC(=O)c3ccccc3)[C@@H]1[C@]4(OC(C)=O)[C@@H](O)[C@@H]2OC`, the GI50 (with A549; in test [1]; in the test on DU-145; in the test on KB) was over 20 µM each time. Also, the RatioGI50 in test [2] was over 20.

In the case of `C=C1[C@H]2C[C@H]3C4N5C[C@]6(C)CCC[C@]47[C@H]([C@H]2OC(=O)c2ccccc2)C3(C[C@]5(OC(=O)c2ccccc2)[C@H]67)[C@@H]1O`, the GI50 (with A549; in test [1]; in the test on DU-145; in the test with KB) was 10 µM in each case. In test [2], the RatioGI50 is listed as 10.

For `C=C1[C@H]2C[C@@]3([C@@H]1OC(=O)c1ccccc1)[C@@H](C[C@@H]2OC(=O)c1ccccc1)[C@@]12C4[C@@H]3C[C@@H]1[C@@](C)(CC[C@@H]2O)CN4CC`, the GI50 (in the test on A549; in test [1]; with DU-145; with KB) was over 20 µM in each case. Further, in test [2], the RatioGI50 is over 20.

For `C=C1[C@H]2C[C@@]3([C@@H]1OC(=O)c1ccccc1)[C@@H](C[C@@H]2OC(=O)c1ccccc1)[C@@]12C4[C@@H]3C[C@@H]1[C@@](C)(CC[C@@H]2OC(=O)c1ccccc1)CN4CC`, the GI50 (with A549; in test [1]; with DU-145; in the test with KB) was over 20 µM each time. Also, the RatioGI50 in test [2] is recorded as over 20.

For `CCN1C[C@]2(COC)[C@H](O)C[C@H](OC(C)=O)[C@]34C1[C@@](O)([C@@H](OC)[C@H]23)[C@@]1(O)C[C@H](OC)[C@H]2C[C@@H]4[C@@H]1[C@H]2OC(C)=O`, the GI50 (with A549; in test [1]; with DU-145; in the test with KB) was over 20 µM throughout. Moreover, the RatioGI50 in test [2] is on record as over 20.

`CCN1C[C@]2(COC)CC[C@H](O)[C@]34C1[C@@H]([C@H](OC)[C@H]23)[C@@]1(O)C[C@H](OC)[C@H]2C[C@@H]4[C@@H]1[C@H]2OC(=O)c1ccccc1`: the GI50 (in the test with A549; in test [1]; in the test with DU-145; in the test on KB) was over 20 µM each time. For the same compound, the RatioGI50 in test [2] is on record as over 20.

Regarding `CCN1C[C@]2(C)CC[C@H](OC)[C@@]34[C@@H]5C[C@H]6[C@H](OC)[C@@H]5[C@@]5(C[C@@H]6OC)OCO[C@@]5(C(=O)[C@H]23)[C@@H]14` [PACININE], the 50% growth inhibitory concentration (GI50) (in the test with A549; in test [1]; in the test on DU-145; in the test on KB) was over 20 µM each time. In test [2], the RatioGI50 is recorded as over 20.

Consider `CCN1C[C@@]2(COC)[C@H]3[C@@H](OC)C=C4[C@H]5[C@@H](OC(=O)c6ccc(OC)cc6)[C@](O)(C[C@H]5[C@@]35C1O[C@@H]2C[C@@H]5OC)[C@@H](OC)[C@@H]4O`, for which the concentration for 50% growth inhibition (GI50) (in the test with A549; in test [1]; in the test with DU-145; with KB) was over 20 µM throughout. The RatioGI50 in test [2] is listed as over 20.

For `CCN1C2OC3CCC2(COC)[C@H]2[C@H](OC)[C@]4(O)C1[C@@]32[C@@H]1C[C@H]2[C@H](O)[C@@H]1[C@]4(O)C[C@@H]2OC`, the GI50 (in the test on A549; in test [1]; with DU-145; with KB) was over 20 µM throughout. Besides, the RatioGI50 in test [2] is over 20.

As to `C=C1[C@H]2C[C@@]3([C@@H]1OC(C)=O)[C@@H](C[C@@H]2O)[C@@]12C4[C@@H]3C[C@@H]1[C@@](C)(CC[C@@H]2O)C[N+]4([O-])CC` (stereo not given in full), the GI50 (in the test on A549; in test [1]; with DU-145; in the test on KB) was over 20 µM in each case. The RatioGI50 in test [2] is reported as over 20.

`C=C1[C@H]2C[C@@H]3C4N5C[C@]6(C)CCC[C@@]47[C@@H]6[C@@H]5C[C@]3([C@@H]1OC(=O)/C=C/c1cccc(C(F)(F)F)c1)[C@H]7[C@H]2OC(=O)/C=C/c1cccc(C(F)(F)F)c1`: the GI50 stood at 5.5 µM with A549, 3.1 µM in test [1], 6.2 µM in the test with DU-145 and 4.1 µM in the test with KB. Further, in test [2], the RatioGI50 is on record as 1.3.

On to `C=C1[C@H]2C[C@@]3([C@@H]1O)[C@@H](C[C@@H]2O)[C@@]12C4[C@@H]3C[C@@H]1[C@@](C)(CC[C@@H]2OC(C)=O)CN4CC`, for which the GI50 (in the test with A549; in test [1]; with DU-145; with KB) was over 20 µM in each case. In addition, the RatioGI50 in test [2] is over 20.

As to `CCN1C[C@]2(COC(=O)c3ccccc3N)CC[C@H](OC)[C@]34C1[C@@](O)([C@@H](OC)[C@H]23)[C@@]1(O)C[C@H](OC)[C@H]2C[C@@H]4[C@@H]1[C@H]2OC(C)=O`, the concentration for 50% growth inhibition (GI50) (in the test with A549; in test [1]; with DU-145; in the test on KB) was over 20 µM each time. Further, the RatioGI50 in test [2] is given as over 20.

In the case of `C=C1[C@H]2C[C@@H]3C4N5C[C@]6(C)CCC[C@@]47[C@@H]6[C@@H]5C[C@]3([C@@H]1OC(=O)c1ccc(F)cc1)[C@H]7[C@H]2O`, the GI50 (with A549; in test [1]; in the test on DU-145; in the test with KB) was over 20 µM throughout. Besides, the RatioGI50 in test [2] is over 20.

`C=C1[C@H]2C[C@@H]3C4N5C[C@]6(C)CCC[C@@]47[C@@H]6[C@@H]5C[C@]3([C@@H]1O)[C@H]7[C@H]2OC(=O)c1ccc(OC)cc1`: the GI50 (in the test on A549; in test [1]; in the test on DU-145; with KB) was over 20 µM throughout. Besides, the RatioGI50 in test [2] was over 20.

With `COC[C@]12CC[C@H](O)[C@]34C(NC1)[C@@](O)([C@@H](OC)[C@H]23)[C@@]1(O)C[C@H](OC)[C@H]2C[C@@H]4[C@@H]1[C@H]2OC`, the GI50 (in the test on A549; in test [1]; in the test on DU-145; in the test with KB) was over 20 µM each time. In addition, the RatioGI50 in test [2] is over 20.

In the case of `CCN1C(=O)[C@]2(C)CC[C@H](OC)[C@@]34[C@@H]5C[C@H]6[C@H](OC)[C@@H]5[C@@]5(C[C@@H]6OC)OCO[C@@]5([C@@H](O)[C@@H]32)[C@@H]14`, the GI50 (in the test with A549; in test [1]; with DU-145; in the test with KB) was over 20 µM in each case. In test [2], the RatioGI50 is listed as over 20.

Consider `C=C1[C@H]2C[C@@H]3C4N5C[C@]6(C)CCC[C@@]47[C@@H]6[C@@]5(O)C[C@]3([C@@H]1OC(=O)c1cccc([N+](=O)[O-])c1)[C@H]7[C@H]2OC(=O)c1cccc([N+](=O)[O-])c1`, for which the GI50 in the test with A549 came to 5 µM; in test [1], 5.6 µM; with DU-145, 5.2 µM; with KB it was 5.6 µM. Also, the RatioGI50 in test [2] stood at 0.99.

For `CCN1C[C@]2(COC)CC[C@H](OC)[C@]34C1C([C@H](OC)[C@H]23)[C@]1(OC(C)=O)[C@H]2[C@@H](OC(=O)c3ccc(OC)cc3)[C@](O)(C[C@H]24)[C@@H](OC)[C@@H]1O` [DEOXYJESACONITINE], the GI50 (with A549; in test [1]; in the test with DU-145; in the test on KB) was over 20 µM throughout. Further, the RatioGI50 in test [2] is on record as over 20.

Turning to `C=C1[C@@H](O)[C@]23C[C@@H]1[C@@H](OC(=O)c1ccccc1)C[C@H]2[C@@]12C4C3C[C@@H]1[C@@](C)(CC[C@H]2O)CN4CC`, the GI50 (in the test with A549; in test [1]; in the test on DU-145; in the test on KB) was over 20 µM each time. Also, the RatioGI50 in test [2] is given as over 20.

Regarding `C=C1[C@H]2C[C@H]3C4N5C[C@]6(C)CCC[C@]47[C@H]([C@H]2OC(=O)c2ccc(OC)cc2)C3(C[C@]5(O)[C@H]67)[C@@H]1O`, the GI50 (with A549; in test [1]; in the test with DU-145; in the test on KB) was 10 µM each time. In addition, the RatioGI50 in test [2] amounted to 10.

For `C=C1[C@H]2C[C@@]3([C@@H]1OC(C)=O)[C@@H](C[C@@H]2OC(=O)c1ccccc1)[C@@]12C4[C@@H]3C[C@@H]1[C@@](C)(CC[C@@H]2O)CN4CC`, the GI50 (in the test with A549; in test [1]; with DU-145; with KB) was over 20 µM throughout. Moreover, the RatioGI50 in test [2] is on record as over 20.

For the compound `CCN1C[C@]2(COC)[C@H](O)C[C@H](OC)[C@]34C1[C@H]([C@H](OC)[C@H]23)[C@]1(OC(C)=O)[C@H]2[C@@H](OC(=O)c3ccc(OC)cc3)[C@](O)(C[C@H]24)[C@@H](OC)[C@@H]1O`, the concentration for 50% growth inhibition (GI50) (in the test on A549; in test [1]; in the test with DU-145; in the test with KB) was over 20 µM in each case. Also, the RatioGI50 in test [2] is given as over 20.

As for `C=C1[C@H]2C[C@@H]3C4N5C[C@]6(C)CCC[C@@]47[C@@H]6[C@@H]5C[C@]3([C@@H]1OC(=O)c1ccccc1)[C@H]7[C@H]2O`, the GI50 (in the test on A549; in test [1]; with DU-145; in the test with KB) was over 20 µM each time. Besides, in test [2], the RatioGI50 was over 20.
